{
  "source": "ChEMBL document CHEMBL4680306",
  "about": "“The 3-D conformational shape of N-naphthyl-cyclopenta[d]pyrimidines affects their potency as microtubule targeting agents and their antitumor activity” (Bioorg Med Chem, 2021)",
  "key": {"IGROV-1": {"test_system": "IGROV-1", "test": "Cytotoxicity against human IGROV-1 cells assessed as inhibition of cell growth measured after 48 hrs by SRB assay", "type": "functional"}, "KM12": {"test_system": "KM12", "test": "Cytotoxicity against human KM12 cells assessed as inhibition of cell growth measured after 48 hrs by SRB assay", "type": "functional"}, "COLO 205": {"test_system": "COLO 205", "test": "Cytotoxicity against human COLO 205 cells assessed as inhibition of cell growth measured after 48 hrs by SRB assay", "type": "functional"}, "SF-539": {"test_system": "SF-539", "test": "Cytotoxicity against human SF-539 cells assessed as inhibition of cell growth measured after 48 hrs by SRB assay", "type": "functional"}, "HOP-92": {"test_system": "HOP-92", "test": "Cytotoxicity against human HOP-92 cells assessed as inhibition of cell growth measured after 48 hrs by SRB assay", "type": "functional"}, "U-251": {"test_system": "U-251", "test": "Cytotoxicity against human U251 cell line assessed as inhibition of cell growth after 48 hrs by SRB assay", "type": "functional, cell-based", "conditions": "U-251, 48 h"}, "RXF 393": {"test_system": "RXF 393", "test": "Cytotoxicity against human RXF 393 cells assessed as inhibition of cell growth measured after 48 hrs by SRB assay", "type": "functional"}, "SNB-19": {"test_system": "SNB-19", "test": "Cytotoxicity against human SNB-19 cells assessed as inhibition of cell growth measured after 48 hrs by SRB assay", "type": "functional"}, "786-0": {"test_system": "786-0", "test": "Cytotoxicity against human 786-0 cells assessed as inhibition of cell growth measured after 48 hrs by SRB assay", "type": "functional"}, "SNB-75": {"test_system": "SNB-75", "test": "Cytotoxicity against human SNB-75 cells assessed as inhibition of cell growth measured after 48 hrs by SRB assay", "type": "functional"}, "[1]": {"test": "Antiproliferative activity against human SK-OV-3 MDR-1-6/6 cells expressing Pgp assessed as decrease in cell growth measured after 48 hrs by SRB method", "type": "functional", "conditions": "SK-OV-3, 48 h"}, "Malme-3M": {"test_system": "Malme-3M", "test": "Cytotoxicity against human Malme-3M cells assessed as inhibition of cell growth measured after 48 hrs by SRB assay", "type": "functional"}, "OVCAR-3": {"test_system": "OVCAR-3", "test": "Cytotoxicity against human OVCAR-3 cells assessed as inhibition of cell growth measured after 48 hrs by SRB assay", "type": "functional"}, "OVCAR-5": {"test_system": "OVCAR-5", "test": "Cytotoxicity against human OVCAR-5 cells assessed as inhibition of cell growth measured after 48 hrs by SRB assay", "type": "functional"}, "SK-OV-3": {"test_system": "SK-OV-3", "test": "Antiproliferative activity against human SK-OV-3 cells assessed as decrease in cell growth measured after 48 hrs by SRB method", "type": "functional, cell-based", "conditions": "SK-OV-3, 48 h"}, "HeLa": {"test_system": "HeLa", "test": "Antiproliferative activity against human HeLa cells assessed as decrease in cell growth measured after 48 hrs by SRB method", "type": "functional, cell-based"}, "[2]": {"test": "Toxicity in NCr athymic nude nu/nu mouse xenografted human U251 cells assessed as body weight change at 50 mg/kg once in a week relative to temozolomide", "type": "organism-based", "conditions": "in vivo, 17.5 mg/kg, 168 h, in the assay text read “17.5 mg/kg twice in a week” for “50 mg/kg once in a week”", "outline": "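NCr athymic nu/nu nude mice (8 wk; equal numbers of males and females) received 500,000 U251 glioma cells in the lateral flank. Once tumors were visible, mice were dosed with carrier (5% DMSO, 5% Kolliphor-15, 90% normal saline), temozolomide at 50 mg/kg/wk, or test compound at 17.5 mg/kg twice weekly until the end of the study. Body weight was monitored and tumors were caliper-measured twice weekly; n=6–8.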"}, "HT-29": {"test_system": "HT-29", "test": "Cytotoxicity against human HT-29 cells assessed as inhibition of cell growth measured after 48 hrs by SRB assay", "type": "functional"}, "[3]": {"test": "Relative resistance, ratio of IC50 for inhibition of beta3 Tubulin (unknown origin) expressed in human HeLa cell line assessed as inhibition of cell proliferation to IC50 antiproliferative activity against human HeLa cells"}, "SK-MEL-28": {"test_system": "SK-MEL-28", "test": "Cytotoxicity against human SK-MEL-28 cells assessed as inhibition of cell growth measured after 48 hrs by SRB assay", "type": "functional"}, "HOP-62": {"test_system": "HOP-62", "test": "Cytotoxicity against human HOP-62 cells assessed as inhibition of cell growth measured after 48 hrs by SRB assay", "type": "functional"}, "DU-145": {"test_system": "DU-145", "test": "Cytotoxicity against human DU-145 cells assessed as inhibition of cell growth measured after 48 hrs by SRB assay", "type": "functional"}, "[4]": {"test": "Relative resistance, ratio of IC50 for antiproliferative activity against human SK-OV-3 MDR-1-6/6 cells expressing Pgp to IC50 antiproliferative activity against human SK-OV-3 cells", "type": "functional"}, "LOX IMVI": {"test_system": "LOX IMVI", "test": "Cytotoxicity against human LOX IMVI cells assessed as inhibition of cell growth measured after 48 hrs by SRB assay", "type": "functional"}, "HL-60(TB)": {"test_system": "HL-60(TB)", "test": "Cytotoxicity against human HL-60(TB) cells assessed as inhibition of cell growth measured after 48 hrs by SRB assay", "type": "functional"}},
  "data": [
    {"smiles": "COc1cccc2cc(N(C)c3nc(C)nc4c3CCC4)ccc12", "values": [
      {"measurement": "GI50", "setting": "IGROV-1", "result": "< 10", "unit": "nM"},
      {"measurement": "GI50", "setting": "KM12", "result": "< 10", "unit": "nM"},
      {"measurement": "GI50", "setting": "COLO 205", "result": "< 10", "unit": "nM"},
      {"measurement": "GI50", "setting": "SF-539", "result": "< 10", "unit": "nM"},
      {"measurement": "GI50", "setting": "HOP-92", "result": 28.5, "unit": "nM"},
      {"measurement": "IC50", "setting": "U-251", "result": 17.6, "unit": "nM"},
      {"measurement": "GI50", "setting": "RXF 393", "result": "< 10", "unit": "nM"},
      {"measurement": "GI50", "setting": "SNB-19", "result": "< 10", "unit": "nM"},
      {"measurement": "GI50", "setting": "786-0", "result": "< 10", "unit": "nM"},
      {"measurement": "GI50", "setting": "SNB-75", "result": 1890, "unit": "nM"},
      {"measurement": "IC50", "setting": "[1]", "result": 5.7, "unit": "nM"},
      {"measurement": "GI50", "setting": "Malme-3M", "result": 11500, "unit": "nM"},
      {"measurement": "GI50", "setting": "OVCAR-3", "result": "< 10", "unit": "nM"},
      {"measurement": "GI50", "setting": "OVCAR-5", "result": "< 10", "unit": "nM"},
      {"measurement": "IC50", "setting": "SK-OV-3", "result": 2.7, "unit": "nM"},
      {"measurement": "IC50", "setting": "HeLa", "result": 3.4, "unit": "nM"},
      {"measurement": "Activity", "setting": "[2]", "result": "Non-Toxic"},
      {"measurement": "GI50", "setting": "HT-29", "result": "< 10", "unit": "nM"},
      {"measurement": "Ratio IC50", "setting": "[3]", "result": 0.8},
      {"measurement": "GI50", "setting": "SK-MEL-28", "result": 5630, "unit": "nM"},
      {"measurement": "GI50", "setting": "HOP-62", "result": "< 10", "unit": "nM"},
      {"measurement": "GI50", "setting": "DU-145", "result": "< 10", "unit": "nM"},
      {"measurement": "Ratio IC50", "setting": "[4]", "result": 2.1},
      {"measurement": "GI50", "setting": "LOX IMVI", "result": "< 10", "unit": "nM"},
      {"measurement": "GI50", "setting": "HL-60(TB)", "result": "< 10", "unit": "nM"}
    ]}
  ]
}
